Activity calls are given as the source filed them.
Key:
Histamine H3 receptor [1] = target: T1, Histamine H3 receptor (Homo sapiens, UniProt Q9Y5N1); experiment: Antagonist activity at human histamine H3 receptor long form expressed in CHOK1 cells assessed as inhibition of R-alpha-methylhistamine-induced [35S]GTPgammaS binding after 3 hrs by scintillation proximity assay; type: functional, cell-based, CHO-K1
How it was run: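 Membranes from CHO-K1 cells stably expressing human H3R long form (445 aa) incubated 3 h with test compound, 25 nM R-α-methylhistamine, 10 μM GDP, 0.2 nM [35S]GTPγS and WGA PVT SPA beads; bead-bound [35S]GTPγS counted by scintillation. Average of n > 2, standard error <20%.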

[2] = Octanol-water partition coefficient, log D of the compound by shake flask HPLC analysis; type: physicochemical
How it was run: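 logD between octanol and water by shake-flask with HPLC analysis.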

[3] = Apparent permeability from apical to basolateral side in MDCK cells; type: ADME, cell-based, Canis lupus familiaris; conditions: dog
How it was run: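 MDCK monolayers; A-to-B Papp in 1 × 10⁻⁶ cm/s; efflux taken as ratio of A-to-B Papp over B-to-A Papp.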

Histamine H3 receptor [4] = target: T1, Histamine H3 receptor; experiment: Displacement of [3H]-N-alpha-methylhistamine from human histamine H3 receptor expressed in CHOK1 cells after 1.5 hrs by scintillation proximity assay; type: cell-based, CHO-K1
How it was run: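 Human H3R-CHO-K1 membranes incubated 1.5 h with test compound and [3H]-N-α-methylhistamine in SPA format; nonspecific binding defined with 10 μM imetit; bead-bound radioligand counted. Average of n > 2, standard error <50%.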

[5] = Intrinsic clearance in human liver microsomes; type: ADME; conditions: read-out: CLH
How it was run: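 Human liver microsomal clearance, expressed as μL/min/mg.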

[6] = Equilibrium solubility of the compound at pH 7.4; type: physicochemical; conditions: buffer
[7] = Volume of distribution at steady state in rat at 2.1 umol/kg, iv; type: ADME, organism-based; conditions: in vivo, read-out: Vdss
How it was run: (§1)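 IV dosing in male fasted rats, doses in μmol/kg; mean Vss, half-life and clearance derived; number of rats per compound reported.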

[8] = Intrinsic clearance in rat liver microsomes; type: ADME; conditions: read-out: CLH
Rattus norvegicus [9] = experiment: […] clearance in rat at 2.1 umol/kg, iv; type: ADME, organism-based; conditions: in vivo; how it was run: as §1
[10] = Half life in rat at 2.1 umol/kg, iv; type: ADME, organism-based; conditions: in vivo; how it was run: as §1
Homo sapiens [11] = species: Homo sapiens; experiment: Activity at GABA receptor (unknown origin) at 10 uM relative to control
How it was run: (§2)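 Single-concentration binding at 10 μM against a panel of off-targets, run by an outside testing laboratory; activity judged against each assay's defined criteria.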

[12] = Plasma concentration in Sprague-Dawley rat at 3 umol/kg, iv after 1 hr; type: ADME, organism-based
How it was run: (§3)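 3 μmol/kg IV; plasma, brain and CSF sampled at 1 h, n = 4; brain not corrected for ~2–3% vascular contamination; nonspecific binding during CSF sampling not evaluated; mean with standard deviation.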

[13] = target: Histamine H1 receptor (Homo sapiens) (UniProt P35367); experiment: Activity at histamine H1 receptor (unknown origin) at 10 uM relative to control; how it was run: as §2
Chain of Histamine H1 receptor (Homo sapiens) (P35367 whole entry): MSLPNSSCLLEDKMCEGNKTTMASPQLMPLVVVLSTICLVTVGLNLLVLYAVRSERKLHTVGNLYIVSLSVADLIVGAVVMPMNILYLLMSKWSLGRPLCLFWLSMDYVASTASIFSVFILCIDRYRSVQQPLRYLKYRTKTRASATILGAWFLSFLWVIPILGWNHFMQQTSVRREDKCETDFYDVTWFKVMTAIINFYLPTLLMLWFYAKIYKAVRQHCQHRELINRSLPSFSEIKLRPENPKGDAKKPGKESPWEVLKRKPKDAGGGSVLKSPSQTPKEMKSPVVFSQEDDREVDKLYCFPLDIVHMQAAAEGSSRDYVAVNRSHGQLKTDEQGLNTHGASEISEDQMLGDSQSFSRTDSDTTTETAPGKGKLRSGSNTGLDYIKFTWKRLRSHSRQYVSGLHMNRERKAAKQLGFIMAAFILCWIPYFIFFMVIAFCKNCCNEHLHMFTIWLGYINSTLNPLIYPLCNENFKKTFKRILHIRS

Homo sapiens [14] = species: Homo sapiens; experiment: Activity at nicotinic acetylcholine receptor (unknown origin) at 10 uM relative to control; how it was run: as §2
[15] = target: D(2) dopamine receptor (Homo sapiens) (UniProt P14416); experiment: Activity at dopamine D2 receptor (unknown origin) at 10 uM relative to control; how it was run: as §2
Chain of D(2) dopamine receptor (Homo sapiens) (P14416 whole entry): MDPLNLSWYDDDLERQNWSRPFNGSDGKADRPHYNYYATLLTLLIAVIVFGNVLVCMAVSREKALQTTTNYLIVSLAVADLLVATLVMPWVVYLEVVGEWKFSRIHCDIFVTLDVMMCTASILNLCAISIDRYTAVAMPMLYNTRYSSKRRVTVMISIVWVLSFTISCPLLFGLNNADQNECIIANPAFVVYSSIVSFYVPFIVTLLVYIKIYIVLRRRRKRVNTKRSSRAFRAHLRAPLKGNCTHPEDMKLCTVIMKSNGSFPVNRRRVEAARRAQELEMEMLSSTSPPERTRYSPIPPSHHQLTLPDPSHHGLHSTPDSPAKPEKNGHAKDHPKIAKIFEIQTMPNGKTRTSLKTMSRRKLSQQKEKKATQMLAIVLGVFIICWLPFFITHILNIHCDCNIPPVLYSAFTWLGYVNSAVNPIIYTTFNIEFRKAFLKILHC

[16] = Drug recovery in Sprague-Dawley rat urine at 3 umol/kg, iv after 24 hrs; type: ADME, organism-based; conditions: read-out: Drug recovery
[17] = Half life in rat at 3 umol/kg, iv; type: ADME, organism-based; conditions: in vivo; how it was run: as §1
[18] = Drug uptake in Sprague-Dawley rat CSF at 3 umol/kg, iv after 1 hr; type: ADME, organism-based, Cerebrospinal fluid; conditions: read-out: Drug uptake; how it was run: as §3
[19] = Volume of distribution at steady state in rat at 3 umol/kg, iv; type: ADME, organism-based; conditions: in vivo, read-out: Vdss
How it was run: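 Male fasted rats given a single IV dose. Volume of distribution taken as the mean from plasma sampling after the IV dose. Animals per compound: 1 to 7.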

[20] = Tmax in Sprague-Dawley rat 3 umol/kg, po; type: ADME, organism-based; conditions: in vivo
[21] = target: T2, Muscarinic acetylcholine receptor M2 (Homo sapiens) (UniProt P08172); experiment: Activity at muscarinic M2 receptor (unknown origin) at 10 uM relative to control; how it was run: as §2
T2 sequence (whole entry): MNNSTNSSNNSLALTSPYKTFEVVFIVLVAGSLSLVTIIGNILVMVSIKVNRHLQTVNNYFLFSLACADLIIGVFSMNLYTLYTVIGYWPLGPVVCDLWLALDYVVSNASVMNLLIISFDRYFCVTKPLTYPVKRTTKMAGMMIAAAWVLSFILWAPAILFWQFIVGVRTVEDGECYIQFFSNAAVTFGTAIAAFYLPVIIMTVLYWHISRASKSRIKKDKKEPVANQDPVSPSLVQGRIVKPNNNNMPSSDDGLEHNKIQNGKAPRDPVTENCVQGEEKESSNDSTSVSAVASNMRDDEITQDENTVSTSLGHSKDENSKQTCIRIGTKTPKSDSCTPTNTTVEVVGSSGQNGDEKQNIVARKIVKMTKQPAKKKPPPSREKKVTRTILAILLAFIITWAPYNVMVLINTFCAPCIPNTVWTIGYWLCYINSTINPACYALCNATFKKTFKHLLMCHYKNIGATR

[22] = Cmax in Sprague-Dawley rat 3 umol/kg, po; type: ADME, organism-based; design: dose 3 umol/kg, route oral; conditions: in vivo
[23] = target: T3, 5-hydroxytryptamine receptor 1A (Homo sapiens) (UniProt P08908); experiment: Activity at 5-HT1A receptor (unknown origin) at 10 uM relative to control; how it was run: as §2
T3 sequence (whole entry): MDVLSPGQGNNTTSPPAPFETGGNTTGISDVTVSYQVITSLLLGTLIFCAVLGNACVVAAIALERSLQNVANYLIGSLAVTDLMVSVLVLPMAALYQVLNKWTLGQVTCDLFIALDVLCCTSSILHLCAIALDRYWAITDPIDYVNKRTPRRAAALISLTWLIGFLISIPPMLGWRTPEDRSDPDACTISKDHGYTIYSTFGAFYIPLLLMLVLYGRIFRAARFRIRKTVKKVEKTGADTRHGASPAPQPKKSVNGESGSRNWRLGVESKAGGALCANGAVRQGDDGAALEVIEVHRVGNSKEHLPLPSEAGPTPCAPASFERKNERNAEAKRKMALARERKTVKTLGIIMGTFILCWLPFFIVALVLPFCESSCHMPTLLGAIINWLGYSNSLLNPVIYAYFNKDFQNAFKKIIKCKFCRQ

Salmonella typhimurium = experiment: Genotoxicity in Salmonella typhimurium by Ames test; type: toxicity, organism-based; conditions: salmonella enterica subsp. enterica serovar typhimurium
[24] = Oral bioavailability in Sprague-Dawley rat 3 umol/kg; type: ADME, organism-based; conditions: in vivo
Rattus norvegicus [25] = experiment: […] clearance in rat at 3 umol/kg, iv; type: ADME, organism-based; conditions: in vivo; how it was run: as §1
[26] = target: Phosphodiesterase 4 (Homo sapiens) (UniProt P27815+Q08499+Q07343+Q08493); experiment: Activity at PDE4 (unknown origin) at 10 uM relative to control; type: protein assay; how it was run: as §2
[27] = target: Histamine H4 receptor (Homo sapiens) (UniProt Q9H3N8); experiment: Activity at histamine H4 receptor (unknown origin) at 10 uM relative to control; how it was run: as §2
Rattus norvegicus [28] = species: Rattus norvegicus; experiment: Inhibition of rat sigma-2 receptor at 10 uM relative to control
How it was run: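 Radioligand binding screen within a 144-receptor secondary pharmacology panel, run at a single 10 μM test concentration. The response is expressed as percent activity. Activity was judged against each assay's own defined criteria.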

[29] = target: Histamine H2 receptor (Homo sapiens) (UniProt P25021); experiment: Activity at histamine H2 receptor (unknown origin) at 10 uM relative to control; how it was run: as §2
Chain of Histamine H2 receptor (Homo sapiens) (P25021 whole entry): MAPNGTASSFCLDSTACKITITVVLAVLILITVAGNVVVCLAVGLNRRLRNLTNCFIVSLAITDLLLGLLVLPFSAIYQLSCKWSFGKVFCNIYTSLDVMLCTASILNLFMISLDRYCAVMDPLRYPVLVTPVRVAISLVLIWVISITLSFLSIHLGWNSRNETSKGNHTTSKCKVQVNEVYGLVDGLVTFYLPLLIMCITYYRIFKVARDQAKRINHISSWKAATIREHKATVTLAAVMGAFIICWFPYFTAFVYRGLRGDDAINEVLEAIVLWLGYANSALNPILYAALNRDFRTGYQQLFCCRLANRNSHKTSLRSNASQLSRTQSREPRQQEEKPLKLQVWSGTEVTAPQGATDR

Mus musculus = experiment: Cognitive enhancing effect in CF-1 mouse at 1 to 10 mg/kg, sc administered 60 mins prior to acquisition phase by novel object exploration test; type: functional, organism-based
How it was run: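 Male CF-1 mice given 1, 3 or 10 mg/kg s.c. 60 min before acquisition with two identical objects; one object then swapped for a novel one; mice re-tested 15 min later. Novel/familiar interaction ratio (50% = no preference) from manual scoring; mean ± SD; ANOVA with Newman–Keuls post hoc.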

[30] = target: Adenosine receptor A2a (Homo sapiens) (UniProt P29274); experiment: Activity at adenosine A2a receptor (unknown origin) at 10 uM relative to control; how it was run: as §2
Chain of Adenosine receptor A2a (Homo sapiens) (P29274 whole entry): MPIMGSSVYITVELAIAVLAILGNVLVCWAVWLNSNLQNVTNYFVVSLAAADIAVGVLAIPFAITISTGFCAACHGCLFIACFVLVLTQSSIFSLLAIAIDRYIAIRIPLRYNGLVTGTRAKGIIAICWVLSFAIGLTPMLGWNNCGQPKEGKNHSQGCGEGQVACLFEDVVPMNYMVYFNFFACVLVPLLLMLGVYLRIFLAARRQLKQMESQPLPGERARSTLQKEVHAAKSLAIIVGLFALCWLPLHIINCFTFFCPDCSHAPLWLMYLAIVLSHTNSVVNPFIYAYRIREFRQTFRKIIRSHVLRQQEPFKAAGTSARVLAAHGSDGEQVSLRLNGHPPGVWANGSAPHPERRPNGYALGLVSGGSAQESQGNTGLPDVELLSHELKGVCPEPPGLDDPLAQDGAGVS

[31] = Apparent half life in Sprague-Dawley rat; type: ADME, organism-based; conditions: in vivo, read-out: t1/2(app) (converted)
Brain = experiment: Drug uptake in Sprague-Dawley rat brain at 3 umol/kg, iv after 1 hr; type: ADME, organism-based; conditions: in vivo; how it was run: as §3
[32] = Plasma clearance in Sprague-Dawley rat; type: ADME, organism-based; conditions: read-out: AUC
[33] = target: Sodium-dependent noradrenaline transporter (Homo sapiens) (UniProt P23975); experiment: Activity at NET (unknown origin) at 10 uM relative to control; how it was run: as §2
Chain of Sodium-dependent noradrenaline transporter (Homo sapiens) (P23975 whole entry): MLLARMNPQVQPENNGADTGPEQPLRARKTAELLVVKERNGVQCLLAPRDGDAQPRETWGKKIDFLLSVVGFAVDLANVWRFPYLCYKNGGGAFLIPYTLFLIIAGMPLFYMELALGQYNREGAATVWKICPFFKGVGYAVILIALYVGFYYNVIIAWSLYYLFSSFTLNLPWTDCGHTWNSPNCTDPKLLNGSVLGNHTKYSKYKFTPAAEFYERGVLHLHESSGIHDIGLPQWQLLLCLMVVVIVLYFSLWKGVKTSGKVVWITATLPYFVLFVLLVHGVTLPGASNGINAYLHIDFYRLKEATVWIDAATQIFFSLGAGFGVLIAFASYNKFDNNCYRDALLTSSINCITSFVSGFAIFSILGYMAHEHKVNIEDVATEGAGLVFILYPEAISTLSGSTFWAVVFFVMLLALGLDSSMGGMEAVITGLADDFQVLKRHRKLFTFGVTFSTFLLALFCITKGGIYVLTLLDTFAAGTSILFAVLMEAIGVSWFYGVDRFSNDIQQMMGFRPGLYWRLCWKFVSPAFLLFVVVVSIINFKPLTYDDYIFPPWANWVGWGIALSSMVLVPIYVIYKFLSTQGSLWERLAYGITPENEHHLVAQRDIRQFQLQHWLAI

[34] = Induction of phospholipidosis in mouse I-13.35 cells by EthD-2 staining-based assay; type: cell-based
[35] = Percentage unbound in rat plasma; type: ADME, cell-free
How it was run: (§4)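 Plasma protein binding in human or rat plasma, expressed as percent free.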

[36] = Half life in rat at 2.4 umol/kg, iv; type: ADME, organism-based; conditions: in vivo; how it was run: as §1
Rattus norvegicus [37] = experiment: […] clearance in rat at 2.4 umol/kg, iv; type: ADME, organism-based; conditions: in vivo; how it was run: as §1
[38] = Volume of distribution at steady state in rat at 2.4 umol/kg, iv; type: ADME, organism-based; conditions: in vivo, read-out: Vdss; how it was run: as §1
[39] = Percentage unbound in human plasma; type: ADME, cell-free; how it was run: as §4

T1 sequence (Q9Y5N1 whole entry): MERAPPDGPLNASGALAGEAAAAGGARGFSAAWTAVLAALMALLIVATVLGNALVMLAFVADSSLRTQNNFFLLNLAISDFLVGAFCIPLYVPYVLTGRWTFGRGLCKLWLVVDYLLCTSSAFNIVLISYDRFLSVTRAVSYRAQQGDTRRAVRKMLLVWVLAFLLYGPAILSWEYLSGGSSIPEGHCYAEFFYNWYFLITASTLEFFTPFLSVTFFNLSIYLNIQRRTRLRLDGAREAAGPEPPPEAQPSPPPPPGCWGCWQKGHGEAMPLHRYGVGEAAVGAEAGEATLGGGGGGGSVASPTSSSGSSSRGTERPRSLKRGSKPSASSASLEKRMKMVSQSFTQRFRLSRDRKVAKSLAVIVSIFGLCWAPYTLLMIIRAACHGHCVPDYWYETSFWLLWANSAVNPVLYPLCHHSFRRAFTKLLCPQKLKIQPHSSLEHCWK

IC50 (Histamine H3 receptor [1]) [nM]	Papp A→B [3] [×10⁻⁶ cm/s]	microsomal CLint [5] [µL/min/mg]	solubility thermodynamic [6] [µM]	microsomal CLint [8] [µL/min/mg]	Compound	logD [2]	Ki (Histamine H3 receptor [4]) [nM]	Activity (Homo sapiens [11]) [%]	Activity [13] [%]	Activity (Homo sapiens [14]) [%]	Activity [15] [%]	Activity [21] [%]	Activity [23] [%]	Activity [26] [%]	Activity [27] [%]	Activity [30] [%]	Activity [33] [%]	further results
1.7	3.6	< 4	> 500	< 4	CC(C)N1CCN(C(=O)C2CC3(CCN(C4CCOCC4)CC3)C2)CC1	-0.74	0.3	–	–	–	–	–	–	–	–	–	–	Vd [7]: 64 L/kg; CL (Rattus norvegicus [9]): 78 mL/min/kg; half-life [10]: 11.7 h
1.9	5.1	< 4	> 500	< 4	O=C(C1CC2(CCN(C3CCOCC3)CC2)C1)N1CCN(C2CCC2)CC1	–	–	> 10	> 10	> 10	> 10	> 10	> 10	> 10	> 10	> 10	> 10	half-life [36]: 14.2 h; CL (Rattus norvegicus [37]): 81.2 mL/min/kg; Vd [38]: 74 L/kg; fraction unbound [39]: 0.51

Compound	IC50 (Histamine H3 receptor [1]) [nM]	Papp A→B [3] [×10⁻⁶ cm/s]	microsomal CLint [5] [µL/min/mg]	solubility thermodynamic [6] [µM]	microsomal CLint [8] [µL/min/mg]	logD [2]	Ki (Histamine H3 receptor [4]) [nM]	Activity (Homo sapiens [11]) [%]	Activity [13] [%]	Activity (Homo sapiens [14]) [%]	Activity [15] [%]	Activity [21] [%]	Activity [23] [%]	Activity [26] [%]	Activity [27] [%]	Activity [30] [%]	Activity [33] [%]	further results
CC(C)N1CCN(C(=O)[C@H]2CC23CCN(C2CCOCC2)CC3)CC1	8.3	13	< 4	> 500	7	-0.26	0.8	> 10	> 10	> 10	> 10	> 10	> 10	> 10	> 10	> 10	> 10	concentration at 1 h [12]: 180 nM; dose excreted at 24 h [16]: 14%; half-life [17]: 25.3 h; concentration at 1 h [18]: 34 nM; Vd [19]: 34.6 L/kg; Tmax [20]: 6 h; Cmax [22]: 71 nM; Activity (Salmonella typhimurium): Non-toxic; bioavailability [24]: 99%; CL (Rattus norvegicus [25]): 16.4 mL/min/kg; inhibition (Rattus norvegicus [28]): 62%; Activity [29]: > 10%; Activity (Mus musculus): Active; half-life [31]: 15 h; Drug uptake (Brain): 540 nmol/kg; clearance [32]: 53 mL/min/kg; EC50 [34]: > 300000 nM; fraction unbound [35]: 0.87

Source: ChEMBL document CHEMBL3124793, “Discovery of spirofused piperazine and diazepane amides as selective histamine-3 antagonists with in vivo efficacy in a mouse model of cognition” (J Med Chem, 2014)
